# Measurements published in ChEMBL document CHEMBL3616436, “Synthesis, cytotoxicity and antimicrobial activity of thiourea derivatives incorporating 3-(trifluoromethyl)phenyl moiety” (Eur J Med Chem, 2015).
# Active and inactive are the calls of the source. No cut-off for these calls is given here.
# Assays:
# [1] = Cytotoxicity against human MT4 cells; assay type: cell-based
# [2] = system: Vesicular stomatitis virus; test: Antiviral activity against Vesicular stomatitis virus ATCC VR 1540 infected in African green monkey Vero 76 cells assessed as reduction of virus-plaque formation after 2 days by crystal violet staining; assay type: functional, organism-based; settings: ATCC VR 1540, Vero, 48 h
# [3] = system: Human immunodeficiency virus 1; test: Antiviral activity against HIV1 3B infected in human MT4 cells assessed as protection against virus-induced cytopathogenicity by MTT assay; assay type: functional, organism-based; settings: Human immunodeficiency virus 1, 3B
# [4] = Cytotoxicity against bovine MDBK cells assessed as cell viability after 48 to 96 hrs by MTT assay; assay type: cell-based, Bos taurus; settings: cattle
# [5] = Antiviral activity against Bovine viral diarrhea virus 1-NADL ATCC VR-534 infected in MDBK cells assessed as protection against virus-induced cytopathogenicity after 3 to 4 days by MTT assay; assay type: functional, cell-based; settings: Bovine viral diarrhea virus isolates and strains, ATCC VR-534, MDBK
# How it was run: (§1)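 Cells seeded in 96-well plates (BHK 5x10^4, MDBK 3x10^4 cells/well), grown overnight to confluence, infected at m.o.i. 0.01 (BHK for Reo-1, MDBK for BVDV); serial compound dilutions in maintenance medium with 0.5% inactivated FBS added after 1 h; viability by MTT after 3–4 days at 37°C; EC50 for 50% protection by linear regression.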
# [6] = Cytotoxicity against BHK cells assessed as cell viability after 48 to 96 hrs by MTT assay; assay type: cell-based, Mesocricetus auratus; settings: hamster
# Yellow fever virus = test: Antiviral activity against Yellow fever virus 17D infected in BHK cells assessed as protection against virus-induced cytopathogenicity after 3 to 4 days by MTT assay; assay type: functional, cell-based
# [7] = system: Mammalian orthoreovirus 1; test: Antiviral activity against Reovirus type-1 ATCC VR-214 infected in BHK cells assessed as protection against virus-induced cytopathogenicity after 3 to 4 days by MTT assay; assay type: functional, cell-based; settings: Mammalian orthoreovirus 1, ATCC VR-214, BHK; how it was run: as §1
# [8] = Cytotoxicity against African green monkey Vero 76 cells assessed as cell viability after 48 to 96 hrs by crystal violet staining; assay type: cell-based; settings: chlorocebus sabaeus
# Coxsackievirus B5 = test: Antiviral activity against Human coxsackievirus B5 ATCC VR-29 infected in African green monkey Vero 76 cells assessed as reduction of virus-plaque formation after 3 days by crystal violet staining; assay type: functional, organism-based; settings: Enterovirus B, ATCC VR-29, Vero, 72 h
# How it was run: (§2)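 Plaque reduction: Vero-76 at 2x10^5 cells/well grown to confluent monolayers, infected 2 h at 50–100 PFU/well; after removing unadsorbed virus, overlay of D-MEM, 1% inactivated FBS, 0.75% methylcellulose with or without serial compound dilutions; 3 days at 37°C, fixed and stained with crystal violet in 50% ethanol, plaques counted; EC50 by linear regression.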
# Poliovirus 1 = test: Antiviral activity against Poliovirus type 1 ATCC VR-1562 infected in African green monkey Vero 76 cells assessed as reduction of virus-plaque formation after 2 days by crystal violet staining; assay type: functional, organism-based; settings: Enterovirus C, ATCC VR-1562, Vero, 48 h
# Vaccinia virus = test: Antiviral activity against Human Vaccinia virus ATCC VR-1549 infected in African green monkey Vero 76 cells assessed as reduction of virus-plaque formation after 3 days by crystal violet staining; assay type: functional, organism-based; settings: Orthopoxvirus vaccinia, ATCC VR-1549, Vero, 72 h
# Human alphaherpesvirus 1 = test: Antiviral activity against Human herpesvirus 1 KOS ATCC VR-1493 infected in African green monkey Vero 76 cells assessed as reduction of virus-plaque formation after 3 days by crystal violet staining; assay type: functional, organism-based; settings: Human alphaherpesvirus 1, KOS ATCC VR1493, Vero, 72 h; how it was run: as §2
# Escherichia coli [9] = test: Antimicrobial activity against Escherichia coli ATCC 10538 after 18 hrs by twofold serial microdilution method; assay type: functional, organism-based
# Escherichia coli [10] = test: Antimicrobial activity against Escherichia coli ATCC 25922 after 18 hrs by twofold serial microdilution method; assay type: functional, organism-based
# Escherichia coli [11] = test: Antimicrobial activity against Escherichia coli NCTC 8196 after 18 hrs by twofold serial microdilution method; assay type: functional, organism-based
# Pseudomonas aeruginosa [12] = test: Antimicrobial activity against Pseudomonas aeruginosa ATCC 15442 after 18 hrs by twofold serial microdilution method; assay type: functional, organism-based
# Pseudomonas aeruginosa [13] = test: Antimicrobial activity against Pseudomonas aeruginosa NCTC 6749 after 18 hrs by twofold serial microdilution method; assay type: functional, organism-based
# Pseudomonas aeruginosa [14] = test: Antimicrobial activity against Pseudomonas aeruginosa ATCC 27863 after 18 hrs by twofold serial microdilution method; assay type: functional, organism-based
# [15] = system: Bordetella bronchiseptica; test: Antimicrobial activity against Bordetella bronchiseptica ATCC 4617 after 18 hrs by twofold serial microdilution method; assay type: functional, organism-based
# Candida albicans [16] = test: Antimicrobial activity against Candida albicans ATCC 10231 after 24 hrs by twofold serial microdilution method; assay type: functional, organism-based
# Candida albicans [17] = test: Antimicrobial activity against Candida albicans ATCC 90028 after 24 hrs by twofold serial microdilution method; assay type: functional, organism-based
# Candida parapsilosis = test: Antimicrobial activity against Candida parapsilosis ATCC 22019 after 24 hrs by twofold serial microdilution method; assay type: functional, organism-based
# Staphylococcus aureus [18] = test: Antimicrobial activity against Staphylococcus aureus NCTC 4163 at 400 ug after 18 hrs by disc-diffusion method; assay type: functional; settings: NCTC 4163, 18 h, read-out: IZ
# How it was run: (§3)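 Disc diffusion on Mueller-Hinton II agar per CLSI; 9 mm paper discs loaded with 400 µg compound from DMSO solution, dried, placed on agar; growth inhibition zone diameter read after 18 h at 35°C.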
# Staphylococcus aureus [19] = test: Antimicrobial activity against Staphylococcus aureus ATCC 25923 at 400 ug after 18 hrs by disc-diffusion method; assay type: functional; settings: ATCC 25923, 18 h, read-out: IZ; how it was run: as §3
# Staphylococcus aureus [20] = test: Antimicrobial activity against Staphylococcus aureus ATCC 6538 at 400 ug after 18 hrs by disc-diffusion method; assay type: functional; settings: ATCC 6538, 18 h, read-out: IZ; how it was run: as §3
# Staphylococcus aureus [21] = test: Antimicrobial activity against Staphylococcus aureus ATCC 29213 at 400 ug after 18 hrs by disc-diffusion method; assay type: functional; settings: ATCC 29213, 18 h, read-out: IZ; how it was run: as §3
# [22] = system: Staphylococcus epidermidis; test: Antimicrobial activity against Staphylococcus epidermidis ATCC 12228 at 400 ug after 18 hrs by disc-diffusion method; assay type: functional; settings: ATCC 12228, 18 h, read-out: IZ; how it was run: as §3
# [23] = system: Staphylococcus epidermidis; test: Antimicrobial activity against Staphylococcus epidermidis ATCC 35984 at 400 ug after 18 hrs by disc-diffusion method; assay type: functional; settings: ATCC 35984, 18 h, read-out: IZ; how it was run: as §3
# Bacillus subtilis = test: Antimicrobial activity against Bacillus subtilis ATCC 6633 at 400 ug after 18 hrs by disc-diffusion method; assay type: functional; settings: ATCC 6633, 18 h, read-out: IZ; how it was run: as §3
# Bacillus cereus = test: Antimicrobial activity against Bacillus cereus ATCC 11778 at 400 ug after 18 hrs by disc-diffusion method; assay type: functional; settings: ATCC 11778, 18 h, read-out: IZ; how it was run: as §3
# Enterococcus hirae = test: Antimicrobial activity against Enterococcus hirae ATCC 10541 at 400 ug after 18 hrs by disc-diffusion method; assay type: functional; how it was run: as §3
# Enterococcus faecalis = test: Antimicrobial activity against Enterococcus faecalis ATCC 29212 at 400 ug after 18 hrs by disc-diffusion method; assay type: functional; settings: ATCC 29212, 18 h, read-out: IZ; how it was run: as §3
# Micrococcus luteus [24] = test: Antimicrobial activity against Micrococcus luteus ATCC 10240 at 400 ug after 18 hrs by disc-diffusion method; assay type: functional; settings: ATCC 10240, 18 h, read-out: IZ; how it was run: as §3
# Micrococcus luteus [25] = test: Antimicrobial activity against Micrococcus luteus ATCC 9341 at 400 ug after 18 hrs by disc-diffusion method; assay type: functional; settings: ATCC 9341, 18 h, read-out: IZ; how it was run: as §3
# Proteus vulgaris = test: Antimicrobial activity against Proteus vulgaris NCTC 4635 at 400 ug after 18 hrs by disc-diffusion method; assay type: functional; how it was run: as §3
# Staphylococcus aureus [26] = test: Antimicrobial activity against Staphylococcus aureus NCTC 4163 after 18 hrs by twofold serial microdilution method; assay type: functional; settings: NCTC 4163, 18 h
# Staphylococcus aureus [27] = test: Antimicrobial activity against Staphylococcus aureus ATCC 25923 after 18 hrs by twofold serial microdilution method; assay type: functional; settings: ATCC 25923, 18 h
# Staphylococcus aureus [28] = test: Antimicrobial activity against Staphylococcus aureus ATCC 6538 after 18 hrs by twofold serial microdilution method; assay type: functional; settings: ATCC 6538, 18 h
# Staphylococcus aureus [29] = test: Antimicrobial activity against Staphylococcus aureus ATCC 29213 after 18 hrs by twofold serial microdilution method; assay type: functional; settings: ATCC 29213, 18 h
# [30] = system: Staphylococcus epidermidis; test: Antimicrobial activity against Staphylococcus epidermidis ATCC 12228 after 18 hrs by twofold serial microdilution method; assay type: functional; settings: ATCC 12228, 18 h
# [31] = system: Staphylococcus epidermidis; test: Antimicrobial activity against Staphylococcus epidermidis ATCC 35984 after 18 hrs by twofold serial microdilution method; assay type: functional; settings: ATCC 35984, 18 h
# [32] = system: Mycobacterium tuberculosis; test: Antimycobacterial activity against Mycobacterium tuberculosis H37Rv ATCC 25618; assay type: functional
# How it was run: (§4)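 Classical test-tube successive-dilution method in Youmans' modification of Proskauer and Beck liquid medium with 10% bovine serum. Inoculum came from 14-day cultures. DMSO stock was 10 mg/mL, diluted geometrically in medium. Tubes were incubated at 37 °C. Concentrations tested were 3.1, 6.2, 12.5, 25, 50 and 100 µg/ml. MIC is the minimum concentration inhibiting growth relative to compound-free tubes.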
# [33] = system: Mycobacterium tuberculosis; test: Antimycobacterial activity against drug-sensitive Mycobacterium tuberculosis Spec. 192; assay type: functional; how it was run: as §4
structure (smiles),measurement,setting,value
FC(F)(F)c1cccc(NC(=S)Nc2ccccc2Br)c1,CC50,[1],36 µM
same,EC50,[2],> 50 µM
same,EC50,[3],> 36 µM
same,CC50,[4],> 100 µM
same,EC50,[5],> 100 µM
same,CC50,[6],59 µM
same,EC50,Yellow fever virus,> 59 µM
same,EC50,[7],> 59 µM
same,CC50,[8],50 µM
same,EC50,Coxsackievirus B5,> 50 µM
same,EC50,Poliovirus 1,> 50 µM
same,EC50,Vaccinia virus,> 50 µM
same,EC50,Human alphaherpesvirus 1,> 50 µM
same,Activity,Escherichia coli [9],inactive
same,Activity,Escherichia coli [10],inactive
same,Activity,Escherichia coli [11],inactive
same,Activity,Pseudomonas aeruginosa [12],inactive
same,Activity,Pseudomonas aeruginosa [13],inactive
same,Activity,Pseudomonas aeruginosa [14],inactive
same,Activity,[15],inactive
same,Activity,Candida albicans [16],inactive
same,Activity,Candida albicans [17],inactive
same,Activity,Candida parapsilosis,inactive
CC[C@H]1CC[C@H](c2ccc(NC(=S)Nc3cccc(C(F)(F)F)c3)cc2)CC1,CC50,[1],39 µM
same,EC50,[2],> 10 µM
same,EC50,[3],> 39 µM
same,CC50,[4],9 µM
same,EC50,[5],> 9 µM
same,CC50,[6],10 µM
same,EC50,Yellow fever virus,> 10 µM
same,EC50,[7],> 10 µM
same,CC50,[8],10 µM
same,EC50,Coxsackievirus B5,> 10 µM
same,EC50,Poliovirus 1,> 10 µM
same,EC50,Vaccinia virus,> 10 µM
same,EC50,Human alphaherpesvirus 1,> 10 µM
same,Activity,Escherichia coli [9],inactive
same,Activity,Escherichia coli [10],inactive
same,Activity,Escherichia coli [11],inactive
same,Activity,Pseudomonas aeruginosa [12],inactive
same,Activity,Pseudomonas aeruginosa [13],inactive
same,Activity,Pseudomonas aeruginosa [14],inactive
same,Activity,[15],inactive
same,Activity,Candida albicans [16],inactive
same,Activity,Candida albicans [17],inactive
same,Activity,Candida parapsilosis,inactive
CSCCCNC(=S)Nc1cccc(C(F)(F)F)c1,CC50,[1],43 µM
same,EC50,[2],> 100 µM
same,EC50,[3],> 43 µM
same,CC50,[4],> 100 µM
same,EC50,[5],> 100 µM
same,CC50,[6],> 100 µM
same,EC50,Yellow fever virus,> 100 µM
same,EC50,[7],> 100 µM
same,CC50,[8],> 100 µM
same,EC50,Coxsackievirus B5,> 100 µM
same,EC50,Poliovirus 1,> 100 µM
same,EC50,Vaccinia virus,> 100 µM
same,EC50,Human alphaherpesvirus 1,> 100 µM
same,zone of inhibition at 400 µg/disc,Staphylococcus aureus [18],19 mm
same,zone of inhibition at 400 µg/disc,Staphylococcus aureus [19],18 mm
same,zone of inhibition at 400 µg/disc,Staphylococcus aureus [20],18 mm
same,zone of inhibition at 400 µg/disc,Staphylococcus aureus [21],18 mm
same,zone of inhibition at 400 µg/disc,[22],20 mm
same,zone of inhibition at 400 µg/disc,[23],16 mm
same,zone of inhibition at 400 µg/disc,Bacillus subtilis,18 mm
same,zone of inhibition at 400 µg/disc,Bacillus cereus,19 mm
same,inhibition zone (IZ),Enterococcus hirae,inactive
same,zone of inhibition at 400 µg/disc,Enterococcus faecalis,13 mm
same,zone of inhibition at 400 µg/disc,Micrococcus luteus [24],16 mm
same,zone of inhibition at 400 µg/disc,Micrococcus luteus [25],20 mm
same,inhibition zone (IZ),Proteus vulgaris,inactive
same,MIC,Staphylococcus aureus [26],32 mg/L
same,MIC,Staphylococcus aureus [27],32 mg/L
same,MIC,Staphylococcus aureus [28],32 mg/L
same,MIC,Staphylococcus aureus [29],32 mg/L
same,MIC,[30],32 mg/L
same,MIC,[31],64 mg/L
same,MIC,[32],50 mg/L
same,MIC,[33],100 mg/L
